# Test results from ChEMBL document CHEMBL1140002, “Synthesis and biological evaluation of (R)-N-(diarylmethylthio/sulfinyl)ethyl/propyl-piperidine-3-carboxylic acid hydrochlorides as novel GABA uptake inhibitors” (Bioorg Med Chem Lett, 2007).
# Structures can show the parent of a compound that is named as a salt.
# Target: Sodium- and chloride-dependent GABA transporter 1 (Mus musculus, UniProt P31648)
# Test: Inhibition of [3H]GABA uptake at mouse GAT1 expressed in D8 cells
# Type: cell-based
# In short: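 D8 cells in RPMI1640 with 10% FBS grown to near confluence (~60,000 cells/well), rinsed with PBS, pre-incubated 10 min at rt in HBSS. Stopped by aspirating HBSS, three rapid cold PBS washes, cells solubilized in 2 N NaOH; uptake quantified by liquid scintillation counting.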
row,Structure (SMILES),IC50 [µM]
1,Cc1ccc(C(SCCCN2CCC[C@@H](C(=O)O)C2)c2ccc(C)cc2)cc1,15.8
2,COc1ccc(C(SCCCN2CCC[C@@H](C(=O)O)C2)c2ccc(OC)cc2)cc1,120
3,COc1ccc(C(c2ccc(OC)cc2)[S+]([O-])CCN2CCC[C@@H](C(=O)O)C2)cc1 (stereo partly drawn),589
4,Cc1ccccc1C(c1cccc(C)c1C)[S+]([O-])CCN1CCC[C@@H](C(=O)O)C1 (stereo partly drawn),105
5,O=C(O)[C@@H]1CCCN(CCSC(c2ccccc2)c2ccccc2)C1,1600
6,COc1ccc(C(SCCN2CCC[C@@H](C(=O)O)C2)c2ccc(OC)cc2)cc1,4800
7,Cc1ccccc1C(SCCN1CCC[C@@H](C(=O)O)C1)c1cccc(C)c1C (stereo partly drawn),2130
8,O=C(O)[C@@H]1CCCN(CCCSC(c2ccccc2)c2ccccc2)C1,11.6
9,O=C(O)[C@@H]1CCCN(CC[S+]([O-])C(c2ccccc2)c2ccccc2)C1 (stereo partly drawn),0.92
10,Cc1ccc(C(SCCN2CCC[C@@H](C(=O)O)C2)c2ccc(C)cc2)cc1,240
11,Cc1ccccc1C(SCCCN1CCC[C@@H](C(=O)O)C1)c1cccc(C)c1C (stereo partly drawn),16.9
12,Cc1ccc(C(c2ccc(C)cc2)[S+]([O-])CCN2CCC[C@@H](C(=O)O)C2)cc1 (stereo partly drawn),1.18
13,Cc1ccsc1C(=CCCN1CCC[C@@H](C(=O)O)C1)c1sccc1C [TIAGABINE HYDROCHLORIDE],0.08
